Measurements taken from ChEMBL document CHEMBL5260840 (J Med Chem, 2019).
Each block holds one compound with its values, some of them ahead of it. Activity calls are given as the source filed them. The calls are words filed in the database; no cut-off is given here.

How the values were obtained:
Assay type in all cases: cell-based
[1] = biological target: T1, von Hippel-Lindau disease tumor suppressor/Bromodomain-containing protein 7 (Homo sapiens) (UniProt Q9NPI1+P40337); assay: PROTAC activity at VHL/BRD7 in human HeLa cells assessed as remaining BRD7 protein level at 1 uM incubated for 4 hrs by Western blot analysis relative to control
[2] = biological target: T2, von Hippel-Lindau disease tumor suppressor/Bromodomain-containing protein 9 (Homo sapiens) (UniProt Q9H8M2+P40337); assay: PROTAC activity at VHL/BRD9 in human Ri-1 cells assessed as remaining BRD9 protein level at 1 uM incubated for 2 hrs by Western blot analysis relative to control
Procedure, shortened: (§1)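 Ri-1 cells exposed to compound for the stated time before harvest; BRD9, BRD7 and β-actin measured by Western blot, band intensities quantified and set against DMSO-treated control.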

[3] = biological target: T1, von Hippel-Lindau disease tumor suppressor/Bromodomain-containing protein 7 (Homo sapiens); assay: PROTAC activity at VHL/BRD7 in human Ri-1 cells assessed as remaining BRD7 protein level at 1 uM incubated for 2 hrs by Western blot analysis relative to control
[4] = biological target: T2, von Hippel-Lindau disease tumor suppressor/Bromodomain-containing protein 9 (Homo sapiens); assay: PROTAC activity at VHL/BRD9 in human Ri-1 cells assessed as remaining BRD9 protein level at 1 uM incubated for 8 hrs by Western blot analysis relative to control; procedure, shortened: as §1
[5] = biological target: T1, von Hippel-Lindau disease tumor suppressor/Bromodomain-containing protein 7 (Homo sapiens); assay: PROTAC activity at VHL/BRD7 in human Ri-1 cells assessed as remaining BRD7 protein level at 1 uM incubated for 8 hrs by Western blot analysis relative to control
[6] = biological target: T2, von Hippel-Lindau disease tumor suppressor/Bromodomain-containing protein 9 (Homo sapiens); assay: PROTAC activity at VHL/BRD9 in human Ri-1 cells assessed as remaining BRD9 protein level at 100 nM incubated for 8 hrs by Western blot analysis relative to control; procedure, shortened: as §1
[7] = biological target: T2, von Hippel-Lindau disease tumor suppressor/Bromodomain-containing protein 9 (Homo sapiens); assay: PROTAC activity at VHL/BRD9 in human Ri-1 cells assessed as remaining BRD9 protein level at 10 nM incubated for 8 hrs by Western blot analysis relative to control; procedure, shortened: as §1
[8] = biological target: T2, von Hippel-Lindau disease tumor suppressor/Bromodomain-containing protein 9 (Homo sapiens); assay: PROTAC activity at VHL/BRD9 in human Ri-1 cells assessed as remaining BRD9 protein level at 1 nM incubated for 8 hrs by Western blot analysis relative to control; procedure, shortened: as §1
[9] = biological target: T2, von Hippel-Lindau disease tumor suppressor/Bromodomain-containing protein 9 (Homo sapiens); assay: PROTAC activity at VHL/BRD9 in human Ri-1 cells assessed as remaining BRD9 protein level at 0.1 nM incubated for 8 hrs by Western blot analysis relative to control; procedure, shortened: as §1
[10] = biological target: T2, von Hippel-Lindau disease tumor suppressor/Bromodomain-containing protein 9 (Homo sapiens); assay: PROTAC activity at VHL/BRD9 in human Ri-1 cells assessed as remaining BRD9 protein level at 10000 nM incubated for 2 hrs by Western blot analysis relative to control; procedure, shortened: as §1
[11] = biological target: T2, von Hippel-Lindau disease tumor suppressor/Bromodomain-containing protein 9 (Homo sapiens); assay: PROTAC activity at VHL/BRD9 in human Ri-1 cells assessed as remaining BRD9 protein level at 100 nM incubated for 2 hrs by Western blot analysis relative to control; procedure, shortened: as §1
[12] = biological target: T2, von Hippel-Lindau disease tumor suppressor/Bromodomain-containing protein 9 (Homo sapiens); assay: PROTAC activity at VHL/BRD9 in human Ri-1 cells assessed as remaining BRD9 protein level at 10 nM incubated for 2 hrs by Western blot analysis relative to control; procedure, shortened: as §1
[13] = biological target: T2, von Hippel-Lindau disease tumor suppressor/Bromodomain-containing protein 9 (Homo sapiens); assay: PROTAC activity at VHL/BRD9 in human Ri-1 cells assessed as remaining BRD9 protein level at 1 nM incubated for 2 hrs by Western blot analysis relative to control; procedure, shortened: as §1
[14] = biological target: T1, von Hippel-Lindau disease tumor suppressor/Bromodomain-containing protein 7 (Homo sapiens); assay: PROTAC activity at VHL/BRD7 in human Ri-1 cells assessed as remaining BRD7 protein level at 100 nM incubated for 8 hrs by Western blot analysis relative to control; procedure, shortened: as §1
[15] = biological target: T1, von Hippel-Lindau disease tumor suppressor/Bromodomain-containing protein 7 (Homo sapiens); assay: PROTAC activity at VHL/BRD7 in human Ri-1 cells assessed as remaining BRD7 protein level at 10 nM incubated for 8 hrs by Western blot analysis relative to control; procedure, shortened: as §1
[16] = biological target: T1, von Hippel-Lindau disease tumor suppressor/Bromodomain-containing protein 7 (Homo sapiens); assay: PROTAC activity at VHL/BRD7 in human Ri-1 cells assessed as remaining BRD7 protein level at 1 nM incubated for 8 hrs by Western blot analysis relative to control
[17] = biological target: T1, von Hippel-Lindau disease tumor suppressor/Bromodomain-containing protein 7 (Homo sapiens); assay: PROTAC activity at VHL/BRD7 in human Ri-1 cells assessed as remaining BRD7 protein level at 0.1 nM incubated for 8 hrs by Western blot analysis relative to control
[18] = biological target: T1, von Hippel-Lindau disease tumor suppressor/Bromodomain-containing protein 7 (Homo sapiens); assay: PROTAC activity at VHL/BRD7 in human Ri-1 cells assessed as remaining BRD7 protein level at 10000 nM incubated for 2 hrs by Western blot analysis relative to control; procedure, shortened: as §1
[19] = biological target: T1, von Hippel-Lindau disease tumor suppressor/Bromodomain-containing protein 7 (Homo sapiens); assay: PROTAC activity at VHL/BRD7 in human Ri-1 cells assessed as remaining BRD7 protein level at 100 nM incubated for 2 hrs by Western blot analysis relative to control; procedure, shortened: as §1
[20] = biological target: T1, von Hippel-Lindau disease tumor suppressor/Bromodomain-containing protein 7 (Homo sapiens); assay: PROTAC activity at VHL/BRD7 in human Ri-1 cells assessed as remaining BRD7 protein level at 10 nM incubated for 2 hrs by Western blot analysis relative to control
[21] = biological target: T1, von Hippel-Lindau disease tumor suppressor/Bromodomain-containing protein 7 (Homo sapiens); assay: PROTAC activity at VHL/BRD7 in human Ri-1 cells assessed as remaining BRD7 protein level at 1 nM incubated for 2 hrs by Western blot analysis relative to control
[22] = biological target: T2, von Hippel-Lindau disease tumor suppressor/Bromodomain-containing protein 9 (Homo sapiens); assay: PROTAC activity at VHL/BRD9 in human HeLa cells assessed as remaining BRD9 protein level at 1 uM incubated for 16 hrs by Western blot analysis relative to control
Procedure, shortened: (§2)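 HeLa cells treated with compound for the stated time before harvest; BRD9, BRD7 and β-actin detected by Western blot with β-actin loading control; band intensities quantified.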

[23] = biological target: T1, von Hippel-Lindau disease tumor suppressor/Bromodomain-containing protein 7 (Homo sapiens); assay: PROTAC activity at VHL/BRD7 in human HeLa cells assessed as remaining BRD7 protein level at 1 uM incubated for 16 hrs by Western blot analysis relative to control
[24] = biological target: T1, von Hippel-Lindau disease tumor suppressor/Bromodomain-containing protein 7 (Homo sapiens); assay: PROTAC activity at VHL/BRD7 in human HeLa cells assessed as protein degradation at 1 uM incubated for 4 hrs by Western blot analysis relative to control
[25] = biological target: T2, von Hippel-Lindau disease tumor suppressor/Bromodomain-containing protein 9 (Homo sapiens); assay: PROTAC activity at VHL/BRD9 in human HeLa cells assessed as protein degradation at 1 uM incubated for 4 hrs by Western blot analysis relative to control; procedure, shortened: as §2
[26] = biological target: T1, von Hippel-Lindau disease tumor suppressor/Bromodomain-containing protein 7 (Homo sapiens); assay: PROTAC activity at VHL/BRD7 in human HeLa cells assessed as protein degradation at 1 uM incubated for 16 hrs by Western blot analysis relative to control
[27] = biological target: T2, von Hippel-Lindau disease tumor suppressor/Bromodomain-containing protein 9 (Homo sapiens); assay: PROTAC activity at VHL/BRD9 in human HeLa cells assessed as protein degradation at 1 uM incubated for 16 hrs by Western blot analysis relative to control; procedure, shortened: as §2
[28] = biological target: T1, von Hippel-Lindau disease tumor suppressor/Bromodomain-containing protein 7 (Homo sapiens); assay: PROTAC activity at VHL/BRD7 in human Ri-1 cells assessed as BRD7 protein degradation at 100 nM incubated for 4 hrs by MS proteomics analysis
[29] = biological target: T2, von Hippel-Lindau disease tumor suppressor/Bromodomain-containing protein 9 (Homo sapiens); assay: PROTAC activity at VHL/BRD9 in human Ri-1 cells assessed as BRD9 protein degradation at 100 nM incubated for 4 hrs by MS proteomics analysis
Procedure, shortened: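 RI-1 cells treated in triplicate with compound (100 nM) or DMSO for 4 h; whole-cell proteome quantified by MS (6273 proteins), fold change versus control with t-test P-values.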

[30] = biological target: T2, von Hippel-Lindau disease tumor suppressor/Bromodomain-containing protein 9 (Homo sapiens); assay: PROTAC activity at VHL/BRD9 in human Ri-1 cells assessed as BRD9 protein degradation at 100 nM incubated for 4 hrs by Western blot analysis; procedure, shortened: as §1
[31] = biological target: T1, von Hippel-Lindau disease tumor suppressor/Bromodomain-containing protein 7 (Homo sapiens); assay: PROTAC activity at VHL/BRD7 in human Ri-1 cells assessed as BRD7 protein degradation at 100 nM incubated for 4 hrs by Western blot analysis

T2 sequence (P40337 whole entry, looked up): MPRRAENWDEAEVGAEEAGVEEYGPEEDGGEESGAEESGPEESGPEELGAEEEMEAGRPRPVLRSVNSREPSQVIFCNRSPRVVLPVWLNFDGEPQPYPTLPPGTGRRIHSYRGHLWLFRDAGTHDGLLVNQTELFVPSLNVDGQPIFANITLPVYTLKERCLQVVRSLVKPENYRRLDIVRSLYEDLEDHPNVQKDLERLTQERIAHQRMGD
T2 sequence (Q9H8M2 whole entry, looked up): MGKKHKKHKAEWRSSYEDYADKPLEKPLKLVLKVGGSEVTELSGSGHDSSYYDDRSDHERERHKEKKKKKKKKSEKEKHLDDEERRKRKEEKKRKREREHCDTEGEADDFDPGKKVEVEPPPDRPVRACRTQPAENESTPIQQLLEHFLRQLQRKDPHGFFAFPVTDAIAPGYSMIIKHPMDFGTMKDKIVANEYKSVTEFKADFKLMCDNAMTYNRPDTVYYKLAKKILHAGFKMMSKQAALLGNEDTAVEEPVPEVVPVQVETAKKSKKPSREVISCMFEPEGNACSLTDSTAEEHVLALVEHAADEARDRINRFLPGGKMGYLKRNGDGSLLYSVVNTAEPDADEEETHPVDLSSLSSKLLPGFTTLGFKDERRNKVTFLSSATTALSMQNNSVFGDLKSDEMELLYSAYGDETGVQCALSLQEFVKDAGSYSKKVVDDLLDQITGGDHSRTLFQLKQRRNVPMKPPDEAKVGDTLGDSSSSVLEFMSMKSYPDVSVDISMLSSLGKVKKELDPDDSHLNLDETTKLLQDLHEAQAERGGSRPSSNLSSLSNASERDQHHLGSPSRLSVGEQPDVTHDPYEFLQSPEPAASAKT
T1 sequence (P40337 whole entry, looked up): as the sequence (P40337 whole entry, looked up) above
T1 sequence (Q9NPI1 whole entry, looked up): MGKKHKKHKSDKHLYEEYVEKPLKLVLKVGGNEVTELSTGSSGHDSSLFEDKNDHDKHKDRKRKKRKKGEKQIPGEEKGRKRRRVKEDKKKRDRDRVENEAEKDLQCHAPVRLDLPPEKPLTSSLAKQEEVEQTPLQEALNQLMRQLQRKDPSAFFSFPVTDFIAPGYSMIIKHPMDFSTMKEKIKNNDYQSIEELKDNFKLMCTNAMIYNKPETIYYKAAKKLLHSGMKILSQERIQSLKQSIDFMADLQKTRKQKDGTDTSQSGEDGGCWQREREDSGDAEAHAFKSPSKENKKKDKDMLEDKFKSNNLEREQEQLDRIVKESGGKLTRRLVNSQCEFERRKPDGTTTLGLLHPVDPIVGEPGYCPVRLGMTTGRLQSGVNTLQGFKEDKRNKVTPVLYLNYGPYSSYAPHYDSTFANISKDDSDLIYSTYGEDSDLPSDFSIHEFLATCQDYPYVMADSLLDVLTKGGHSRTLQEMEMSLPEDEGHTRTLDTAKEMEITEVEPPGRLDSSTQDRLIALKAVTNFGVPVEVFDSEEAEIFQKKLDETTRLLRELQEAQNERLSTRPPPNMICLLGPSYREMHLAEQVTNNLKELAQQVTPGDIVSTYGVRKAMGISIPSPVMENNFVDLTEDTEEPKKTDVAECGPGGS

Activity [1]: 8%
Activity [2]: 44%
Activity [3]: 63%
Activity [4]: 6%
Activity [5]: 8%
Activity [6]: 63%
Activity [7]: 103%
Activity [8]: 109%
Activity [9]: 117%
Activity [10]: 66%
Activity [11]: 50%
Activity [12]: 113%
Activity [13]: 110%
Activity [14]: 152%
Activity [15]: 155%
Activity [16]: 155%
Activity [17]: 155%
Activity [18]: 33%
Activity [19]: 75%
Activity [20]: 123%
Activity [21]: 101%
SMILES: COc1cc(-c2cn(C)c(=O)c3cnccc23)cc(OC)c1CN1CCN(CCOCCOc2cc(-c3scnc3C)ccc2CNC(=O)[C@@H]2C[C@@H](O)CN2C(=O)[C@@H](NC(=O)C2(F)CC2)C(C)(C)C)CC1

Activity [22]: 78%
Activity [1]: 81%
Activity [23]: 73%
Activity [24]: 20%
Activity [25]: 20%
Activity [26]: 30%
Activity [27]: 30%
SMILES: COc1cc(-c2cn(C)c(=O)c3cnccc23)cc(OC)c1CN1CCN(CCOCCOCCOCCOCC(=O)N[C@H](C(=O)N2C[C@H](O)C[C@H]2C(=O)NCc2ccc(-c3scnc3C)cc2)C(C)(C)C)CC1

Activity [28]: inactive
Activity [29]: inactive
Activity [30]: inactive
Activity [31]: inactive
SMILES: COc1cc(-c2cn(C)c(=O)c3cnccc23)cc(OC)c1CN1CCN(CCCCCOc2cc(-c3scnc3C)ccc2CNC(=O)[C@@H]2C[C@H](O)CN2C(=O)[C@@H](NC(=O)C2(F)CC2)C(C)(C)C)CC1
